Laboratory results as given in ChEMBL document CHEMBL4385657, “A fragment-like approach to PYCR1 inhibition” (Bioorg Med Chem Lett, 2019).
pIC50: −log10 of the molar value. Activity calls are given as the source filed them. The calls are words filed in the database; no cut-off is given here.

Columns and labels:
[1] = target: T1, Pyrroline-5-carboxylate reductase 1, mitochondrial (Homo sapiens, UniProt P32322); assay: Inhibition of 6x-His-tagged and SUMO tagged human PYCR1 expressed in Escherichia coli BL21 (DE3) cells assessed as reduction in NADH oxidation incubated for 1 hr
T1 sequence (P32322 whole entry): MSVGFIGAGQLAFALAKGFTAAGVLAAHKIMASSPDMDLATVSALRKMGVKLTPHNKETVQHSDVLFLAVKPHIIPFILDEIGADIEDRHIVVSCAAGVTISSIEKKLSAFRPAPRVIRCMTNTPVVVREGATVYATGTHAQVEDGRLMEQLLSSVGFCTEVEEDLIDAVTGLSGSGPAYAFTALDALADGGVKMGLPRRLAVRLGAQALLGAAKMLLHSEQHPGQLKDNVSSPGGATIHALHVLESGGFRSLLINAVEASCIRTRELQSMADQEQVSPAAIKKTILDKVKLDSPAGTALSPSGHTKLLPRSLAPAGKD

SUM-159-PT [2] = assay: Effect on valine content in human SUM159PT cells at 1 to 100 uM by LC-MS analysis relative to control; type: ADME, cell-based
In short: (§1)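 Human breast cancer SUM-159-PT cells were incubated with test agent at 1, 5, 20 and 100 µM (or at 100 µM alone). The cells were then lysed, and proline and the essential amino acids were quantified by LC-MS. Each amino acid level was compared against an untreated control culture.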

SUM-159-PT [3] = assay: Effect on phenylalanine content in human SUM159PT cells at 1 to 100 uM by LC-MS analysis relative to control; type: ADME, cell-based; in short: as §1
SUM-159-PT [4] = assay: Effect on tryptophan content in human SUM159PT cells at 1 to 100 uM by LC-MS analysis relative to control; type: ADME, cell-based; in short: as §1
[5] = target: T2, Amine oxidase [flavin-containing] B (Homo sapiens, UniProt P27338); assay: Inhibition of MAOB (unknown origin)
T2 sequence (P27338 whole entry): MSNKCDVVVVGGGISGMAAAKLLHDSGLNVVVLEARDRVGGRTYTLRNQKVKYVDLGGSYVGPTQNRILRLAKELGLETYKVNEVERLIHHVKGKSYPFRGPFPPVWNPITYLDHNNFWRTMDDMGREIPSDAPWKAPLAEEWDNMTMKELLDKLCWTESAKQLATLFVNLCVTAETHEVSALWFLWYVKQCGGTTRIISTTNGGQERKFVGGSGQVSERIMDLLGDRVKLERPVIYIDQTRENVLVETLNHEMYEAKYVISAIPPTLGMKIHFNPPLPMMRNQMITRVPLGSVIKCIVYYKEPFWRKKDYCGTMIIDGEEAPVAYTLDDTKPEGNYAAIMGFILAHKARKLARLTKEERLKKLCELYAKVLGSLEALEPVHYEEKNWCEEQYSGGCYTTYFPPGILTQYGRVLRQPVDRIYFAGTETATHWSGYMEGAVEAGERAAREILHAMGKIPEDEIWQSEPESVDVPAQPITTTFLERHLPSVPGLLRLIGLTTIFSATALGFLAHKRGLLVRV

SUM-159-PT [6] = assay: Toxicity in human SUM159PT cells assessed as reduction in cell viability at 100 uM; type: cell-based
SUM-159-PT [7] = assay: Effect on methionine content in human SUM159PT cells at 1 to 100 uM by LC-MS analysis relative to control; type: ADME, cell-based; in short: as §1
SUM-159-PT [8] = assay: Effect on leucine content in human SUM159PT cells at 1 to 100 uM by LC-MS analysis relative to control; type: ADME, cell-based; in short: as §1
SUM-159-PT [9] = assay: Effect on isoleucine content in human SUM159PT cells at 1 to 100 uM by LC-MS analysis relative to control; type: ADME, cell-based; in short: as §1
SUM-159-PT [10] = assay: Effect on methionine content in human SUM159PT cells at 100 uM by LC-MS analysis relative to control; type: functional, cell-based; in short: as §1
SUM-159-PT [11] = assay: Effect on isoleucine content in human SUM159PT cells at 100 uM by LC-MS analysis relative to control; type: functional, cell-based; in short: as §1
SUM-159-PT [12] = assay: Effect on phenylalanine content in human SUM159PT cells at 100 uM by LC-MS analysis relative to control; type: functional, cell-based; in short: as §1
SUM-159-PT [13] = assay: Effect on tryptophan content in human SUM159PT cells at 100 uM by LC-MS analysis relative to control; type: functional, cell-based; in short: as §1
SUM-159-PT [14] = assay: Effect on valine content in human SUM159PT cells at 100 uM by LC-MS analysis relative to control; type: functional, cell-based; in short: as §1
SUM-159-PT [15] = assay: Effect on leucine content in human SUM159PT cells at 100 uM by LC-MS analysis relative to control; type: functional, cell-based; in short: as §1

pIC50 [1] | SMILES | other results
< 3.30 | C#CCN(Cc1ccc(Br)cc1)CC1CC1 | 
3.79 | CNCc1ccc(Br)cc1 | 
4.24 | C#CCN(CC)Cc1ccc(Br)cc1 | 
4.04 | C#CCN(Cc1ccc(Br)cc1)Cc1ccc(Br)cc1 | 
< 3.30 | C#CCN(C)Cc1ccc(F)cc1Br | 
3.50 | C#CCN(C)Cc1ccc(-c2ccccc2)cc1 | 
4.68 | C#CCN(C)Cc1ccc(Br)cc1OC | 
3.70 | C#CCN(C)Cc1ccccc1Br | 
< 3.30 | C#CCN(C)Cc1cc(Cl)cc(Cl)c1 | 
4.28 | C#CCN(C)Cc1cccc(Cl)c1 | 
3.70 | C#CCN(C)Cc1ccccc1 [PARGYLINE] | Activity (SUM-159-PT [10]): inactive; Activity (SUM-159-PT [11]): inactive; Activity (SUM-159-PT [12]): inactive; Activity (SUM-159-PT [13]): inactive; Activity (SUM-159-PT [14]): inactive; Activity (SUM-159-PT [15]): inactive
4.68 | C#CCN(C)Cc1ccc2ccccc2c1 | 
< 3.30 | C#CCN(CC(=O)OC(C)(C)C)Cc1ccc(Br)cc1 | 
5.04 | C#CCN(C)Cc1ccc(Cl)cc1Cl | 
< 3.30 | C#CCN1CCc2cc(Br)ccc2C1 | 
3.40 | C#CCN(C)Cc1cccc([N+](=O)[O-])c1 | 
< 3.30 | C#CCN(Cc1ccc(Br)cc1)S(C)(=O)=O | 
4.00 | C#CCNCc1ccc(Br)cc1 | 
4.42 | C#CCN(C)Cc1ccc(OC)cc1 | 
4.26 | C#CCN(C)Cc1ccc(C)cc1C | 
3.50 | C#CCN(C)C(C)c1ccc(Br)cc1 (centres undefined) | 
4.37 | C#CCN(C)Cc1ccc(Cl)c(C(F)(F)F)c1 | 
5.01 | C#CCN(C)Cc1ccc(I)cc1 | 
4.89 | C#CCN(C)Cc1ccc(Cl)cc1 | 
3.47 | CCCN(C)Cc1ccc(Br)cc1 | 
3.56 | C#CCN(C)Cc1cccc(Br)c1 | 
< 3.30 | C#CCN(CCC=C)Cc1ccc(Br)cc1 | 
4.42 | C#CCN(C)Cc1ccc(Br)cc1C | 
< 3.30 | C#CCCN(C)Cc1ccc(Br)cc1 | 
< 3.30 | C#CCN(Cc1ccc(Br)cc1)C(C)C | 

The remaining lines, values behind:

SMILES | pIC50 [1] | other results
C#CCN(C)Cc1ccc([N+](=O)[O-])cc1 | 4.37 | 
C#CCN(C)Cc1ccc(C(F)(F)F)cc1 | 4.19 | 
C#CCN(C)Cc1ccc(Br)cc1 |  | Activity (SUM-159-PT [2]): Non-Toxic; Activity (SUM-159-PT [3]): Non-Toxic; Activity (SUM-159-PT [4]): Non-Toxic; pIC50 [5]: 6.52; Activity (SUM-159-PT [6]): Non-Toxic; Activity (SUM-159-PT [7]): Non-Toxic; Activity (SUM-159-PT [8]): Non-Toxic; Activity (SUM-159-PT [9]): Non-Toxic
C=CCN(C)Cc1ccc(Br)cc1 | < 3.30 | 
C#CCN(CCC)Cc1ccc(Br)cc1 | < 3.30 | 
C#CCN(Cc1ccc(Br)cc1)Cc1cc(C)no1 | 4.00 | 
C#CCN(C)Cc1ccc(Br)cc1Br | 3.64 | 
C#CCN(C)Cc1ccc(C#N)cc1 | < 3.30 | 
C#CCN(C)Cc1ccc(OC)cc1OC | < 3.30 | 
CN(CC#Cc1ccccc1)Cc1ccc(Br)cc1 | 4.15 | 
C#CCN(C)Cc1ccc(-c2ccc(F)cc2)cc1 | 3.68 | 
C#CCN(C)Cc1ccc(C)cc1 | 4.40 | 
C#CCN(C)Cc1ccc(Cl)c(Cl)c1 | 4.87 | 
C#CCN(C)Cc1cc(Br)cs1 | < 3.30 | 
CN(Cc1ccc(Br)cc1)CC1CC1 | < 3.30 | 
C#CCN(C)Cc1ccccc1[N+](=O)[O-] | < 3.30 | 

SMILES | pIC50 [1] | other results
C#CCN(C)Cc1c(Cl)cccc1Cl | < 3.30 | 
C#CCN(C)Cc1ccc(F)cc1 | 3.51 | 
C#CCN(C)Cc1ccc(C(C)C)cc1 | 3.85 | 
C#CCN1Cc2ccc(Br)cc2C1 | < 3.30 | 
C#CC(C)N(C)Cc1ccc(Br)cc1 (centres undefined) | 3.40 | 
C#CCN(C)Cc1ccc(Br)cc1F | 4.38 | 
C#CCN(C)CCc1ccc(Br)cc1 | < 3.30 | 
C#CCN(C)Cc1ccc(C(C)=O)cc1 | 3.74 | 
C#CCN(C)Cc1ccc(Cl)cc1Br | 4.18 | 
CC#CCN(C)Cc1ccc(Br)cc1 | 4.80 | 
C#CCN(C)Cc1ccccc1Cl | 3.86 | 
C#CCN(C)Cc1cc(C)no1 | < 3.30 | 
C#CCN(Cc1ccc(Br)cc1)C(C)=O | < 3.30 | 
CN(Cc1ccccc1)Cc1ccc(Br)cc1 | < 3.30 | 
C#CCN(C)Cc1ccc(Br)cc1Cl | 4.47 | 
